Assay results gathered from unrelated publications.
Lines come from different studies, so protocols differ.

With C/C(=N/c1ccc(/N=C/c2ccc(/C=N/c3ccc(/N=C(/C)N(C)C)cc3)cc2)cc1)N(C)C the solubility was 0.38 µg/mL (shake flask; PBS; pH 7.4, 25 °C).
Cc1cccn2c(=O)c3cc(C(=O)N[C@@H](C)c4ccccc4)c(N)[n+](CCOCCO)c3nc12 has a solubility of greater than 20 µM (PBS).
COc1ccc2cc3n(c(=O)c2c1OC)CCc1cc2c(cc1-3)OCO2 gave a solubility of less than 0.05 µg/mL (water; 24 h, 25 °C).
With Oc1ccccc1/C=N/c1c(-c2ccccc2)nc2ccc(Cl)cn12 the solubility was 125 µg/mL (aqueous buffer; pH 7).
CC(C)[C@H](NC(=O)[C@H](Cc1cscn1)NC(=O)CCc1ccccc1)C(=O)N[C@@H](CCCNC(=N)N)C(=O)c1nc2ccccc2s1 gave a solubility of greater than 10 µM (PBS; 90 min, pH 7.4).
For Cn1cnc2ccc(Nc3c(F)ccc(NS(=O)(=O)N4CC(F)C4)c3Cl)c(Cl)c2c1=O, the solubility was 13 µg/mL (FaSSIF; pH 6.91).
N#C[C@@]12C[C@@H]1[C@@H](n1cnc3c(N[C@@H](C4CCC4)C4CC4)nc(I)nc31)[C@H](O)[C@@H]2O gave a solubility of 50 µg/mL (aqueous buffer; pH 7.4).
With O=[N+]([O-])c1ccccc1/C=N/c1c(-c2ccccc2)nc2ccc(Cl)cn12 the solubility was less than 1 µg/mL (aqueous buffer; pH 7).
For CC(=O)C(C)n1c(CN2CCN(c3cccc(Cl)c3)CC2)nc2c1c(=O)n(C)c(=O)n2C (stereo not drawn), the solubility was greater than 20 µM (PBS).
The solubility of Cc1c(C(=O)O)ccc2c3n(nc12)[C@@H]1[C@H](C3)N(CC2CC2)[C@@]2(C(=O)Nc3cc(Cl)ccc32)[C@H]1c1cccc(Cl)c1F is reported as less than 1 µg/mL (aqueous buffer; pH 6.8).
CC(=Nc1ccc(N=Cc2cnccn2)cc1)N(C)C gave a solubility of roughly 20 µg/mL (shake flask; PBS; 24 h, pH 7.4, 25 °C).
For Cn1cncc1[C@@](N)(c1ccc(Cl)cc1)c1ccc2c(c1)c(-c1cccc(Cl)c1)cc(=O)n2C, the solubility was 0.12 µg/mL (water; pH 7.6, 25 °C).
